# Experimental data taken from ChEMBL document CHEMBL4028805, “Phenylthiazole Antibacterial Agents Targeting Cell Wall Synthesis Exhibit Potent Activity in Vitro and in Vivo against Vancomycin-Resistant Enterococci” (J Med Chem, 2017).
# The source made the active and inactive calls.
# Key:
# [1] = test system: Staphylococcus aureus; test: Antibacterial against Methicillin-Resistant Staphylococcus aureus after 18 to 20 hrs by broth microdilution method; assay type: functional
# [2] = test system: Enterococcus faecium; test: Potentiation of vancomycin-induced antibacterial activity against Enterococcus faecium HM-968 assessed as fold reduction in vancomycin MIC preincubated for 30 mins followed by vancomycin addition measured after 18 to 21 hrs; assay type: functional
# Summary of the method: (§1)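 VRE suspensions at 5×10^5 CFU/mL preincubated with compound at ½ × MIC for 30 min at room temperature. […] Fold reduction calculated as vancomycin MIC alone over MIC in combination.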
# [3] = Inhibition of Escherichia coli UPPS using IPP and FPP as substrate preincubated for 30 mins followed by substrate addition measured after 20 mins by malachite green phosphate assay
# Summary of the method: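 Purified E. coli UPPS preincubated 30 min at room temperature with inhibitor (200 to 0.2 μM) in 100 mM HEPES, 50 mM NaCl, 0.5 mM MgCl2, 0.02% DDM, pH 7.5. Then 10 μM IPP and FPP added with 0.375 U/mL inorganic phosphatase. Phosphate read by malachite green at 620 nm. IC50 from dose-response curves.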
# [4] = test system: Enterococcus faecium; test: Potentiation of vancomycin-induced antibacterial activity against Enterococcus faecium ATCC 700221 assessed as fold reduction in vancomycin MIC preincubated for 30 mins followed by vancomycin addition measured after 18 to 21 hrs; assay type: functional; summary of the method: as §1
# [5] = test system: Enterococcus faecium; test: Bactericidal activity against vancomycin-resistant Enterococcus faecium ATCC 700221 at 4 times MIC after 2 hrs by time-kill assay; assay type: functional
# Summary of the method: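 Late-log cells diluted to ~5 × 10^6 CFU/mL and exposed in triplicate to 4 × MIC, in TSB (E. faecalis HM-201) or BHI (E. faecium ATCC 700221) at 37 °C. Sampled at 0, 2, 4, 6, 8, 10, 12 and 24 h, diluted serially in PBS and plated on TSA or BHI agar. CFU/mL counted after 18–22 h. DMSO served as negative control.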
# [6] = test system: Enterobacter cloacae; test: Antibacterial activity against Enterobacter cloacae BAA-1154 after 18 to 22 hrs in absence of colistin by broth microdilution method; assay type: functional
# [7] = test system: Acinetobacter baumannii; test: Antibacterial activity against Acinetobacter baumanii ATCC 19606 after 18 to 22 hrs in absence of colistin by broth microdilution method; assay type: functional; conditions: ATCC 19606 = CIP 70.34 = JCM 6841
# Summary of the method: (§2)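 Broth microdilution per CLSI guidelines. Gram-negatives grown in TSB. Each strain tested alone and again with colistin at ¼ × MIC to permeabilize the outer membrane. Plates incubated at 37 °C for 18–22 h. MIC read as the lowest concentration showing no visible growth.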
# [8] = Induction of proton motive force collapse in Escherichia coli inverted membrane vesicle in presence of succinate/O2-driven PMF generation system by ACMA-based fluorescence assay; assay type: functional, cell membranes
# Summary of the method: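 E. coli inverted membrane vesicles (0.1 mg/mL membrane protein) with 2 μM ACMA and 0.5 mM ATP or succinate, in 10 mM HEPES-KOH, 5 mM MgSO4, 100 mM KCl, pH 7.5. Proton gradient followed by ACMA fluorescence (ex 410/em 480 nm). EC50 taken from dose-response curves. CCCP used as reference uncoupler.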
# [9] = test system: Bacillus subtilis; test: Antibacterial activity against Bacillus subtilis assessed as bending of cells at 5 times MIC after 2 hrs in presence of methylsulfonyl methane by phase contrast microscopic analysis; assay type: functional
# Summary of the method: (§3)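 B. subtilis grown in LB at 37 °C to OD600 ~0.2, then treated at 5 × MIC with MSM for osmotic stabilisation. At 2 h, stained with FM 4-64 (1 μg/mL), DAPI (1 μg/mL) and SYTOX Green (1 μg/mL). Imaged by deconvolution fluorescence and phase contrast microscopy.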
# [10] = test system: Escherichia coli; test: Antibacterial activity against tolC deficient Escherichia coli assessed as formation of spheroplasts at 25 ug/ml after 2 hrs in presence of sucrose by FM4-64/DAPI/SYTOX green staining-based deconvolution microscopic analysis; assay type: functional
# [11] = test system: Bacillus subtilis; test: Antibacterial activity against Bacillus subtilis assessed as pool of membranes at 5 times MIC after 2 hrs in presence of methylsulfonyl methane by phase contrast microscopic analysis; assay type: functional; summary of the method: as §3
# [12] = test system: Klebsiella pneumoniae; test: Antibacterial activity against Klebsiella pneumoniae BAA-1706 after 18 to 22 hrs in presence of 1/4 times MIC colistin by broth microdilution method; assay type: functional; summary of the method: as §2
# [13] = test system: Bacillus subtilis; test: Antibacterial activity against Bacillus subtilis assessed as misshapen cells at 5 times MIC after 2 hrs in presence of methylsulfonyl methane by phase contrast microscopic analysis; assay type: functional; summary of the method: as §3
# [14] = test system: Enterococcus faecalis; test: Synergistic antimicrobial activity against Enterococcus faecalis ATCC 51299 after 20 hrs in presence of ciprofloxacin by checkerboard assay; assay type: functional
# Summary of the method: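 Checkerboard assay. McFarland 0.5 suspension diluted in TSB to 1 × 10^5 CFU/mL. Compound diluted along one plate axis and antibiotic along the other, each starting at 2× or 4× MIC. Incubated 20 h at 37 °C, MIC read as no visible growth. Synergy defined as ΣFIC ≤0.5, additive >0.5 to <2, indifferent 2–4, antagonistic >4.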
# [15] = test system: Enterococcus faecalis; test: Synergistic antimicrobial activity against Enterococcus faecalis ATCC 49533 after 20 hrs in presence of ciprofloxacin by checkerboard assay; assay type: functional
# Summary of the method: (§4)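 Checkerboard in TSB with a starting inoculum of 1×10^5 CFU/mL. Compound and antibiotic diluted from 2× or 4× MIC along perpendicular axes. Incubated 20 h at 37 °C. ΣFIC calculated: ≤0.5 synergy, >0.5 to <2 additive, 2–4 indifference, >4 antagonism.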
# [16] = test system: Escherichia coli; test: Antibacterial activity against tolC deficient Escherichia coli assessed as cell lysis at 25 ug/ml after 30 mins in presence of sucrose by FM4-64/DAPI/SYTOX Green staining-based deconvolution microscopic analysis; assay type: functional
# [17] = test system: Enterococcus faecalis; test: Inhibition of UPPP-mediated peptidoglycan biosynthesis in Enterococcus faecalis NR-31975 assessed as accumulation of UDP-N-acetylmuramyl-pentapeptide at 10 times MIC after 30 mins by HPLC-MS analysis
# Summary of the method: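 Pellets boiled 30 min. UDP-N-acetylmuramyl-pentapeptide measured by HPLC-TOF MS on a phenyl column, 5–20% acetonitrile/0.1% formic acid gradient, positive ESI.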
# [18] = test system: Escherichia coli; test: Antibacterial activity against tolC deficient Escherichia coli assessed as formation of spheroplasts at 25 ug/ml after 2 hrs by FM4-64/DAPI/SYTOX green staining-based deconvolution microscopic analysis; assay type: functional
# [19] = test system: Enterococcus faecium; test: Antibacterial activity against vancomycin-resistant Enterococcus faecium ATCC HM-968 after 14 serial passages measured after 18 hrs by broth microdillution method; assay type: functional
# Summary of the method: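 Multi-step selection over 14 passages in two weeks. McFarland 0.5 inoculum diluted 1:300 in TSB (E. faecalis) or BHI (E. faecium) to 1 × 10^5 CFU/mL. Each passage reinoculated at ~5 × 10^5 CFU/mL from the sub-inhibitory well of the previous plate. Compounds serially diluted in triplicate, incubated ≥18 h at 37 °C, MIC read visually. Resistance defined as >4-fold MIC rise.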
# [20] = test system: Enterococcus faecalis; test: Synergistic antimicrobial activity against Enterococcus faecalis ATCC 49532 after 20 hrs in presence of ciprofloxacin by checkerboard assay; assay type: functional; summary of the method: as §4
# [21] = test system: Escherichia coli; test: Antibacterial activity against Escherichia coli O157:H7 ATCC 35150 after 18 to 22 hrs in absence of colistin by broth microdilution method; assay type: functional
structure (smiles),measurement,setting,value
CCCCc1ccc(-c2nc(C)c(/C(C)=N/NC(=N)N)s2)cc1,MIC,[1],1.3 to 5.6 µg/mL
same,Activity,[2],inactive
same,IC50,[3],19 µM
same,fold change (FC),[4],256
same,Activity,[5],Active
same,MIC,[6],64 µg/mL
same,MIC,[7],8 µg/mL
same,EC50,[8],25 µM
same,Activity,[9],Active
same,Activity,[10],Active
same,Activity,[11],Active
same,MIC,[12],1 µg/mL
same,Activity,[13],Active
same,fractional inhibitory concentration index (FICI),[14],0.5
same,fractional inhibitory concentration index (FICI),[15],0.63 - 1
same,Activity,[16],Active
same,inhibition,[17],Active
same,Activity,[18],Active
same,Activity,[19],Active
same,fractional inhibitory concentration index (FICI),[20],0.63 - 1
same,MIC,[21],16 µg/mL
